Measured values: the M2OR odorant receptor database

How the values were obtained:
Settings in all cases: stereoisomer not certain
[1] = biological target: T1, UniProt A2ATE5
T1 sequence (whole entry): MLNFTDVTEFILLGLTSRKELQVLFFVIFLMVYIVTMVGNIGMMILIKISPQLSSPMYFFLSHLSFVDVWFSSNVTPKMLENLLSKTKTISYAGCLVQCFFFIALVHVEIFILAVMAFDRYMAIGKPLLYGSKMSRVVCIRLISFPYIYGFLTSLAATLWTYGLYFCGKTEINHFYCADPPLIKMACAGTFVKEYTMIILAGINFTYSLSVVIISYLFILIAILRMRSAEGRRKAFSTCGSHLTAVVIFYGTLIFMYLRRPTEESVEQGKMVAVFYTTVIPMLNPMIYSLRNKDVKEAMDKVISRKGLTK
Outline: (§1)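 Each entry records the cell line, G-protein, co-transfected protein and tags used. Methods varied with the source, often transient luciferase assays in mammalian cell lines. A receptor–molecule pair is called responsive (active) if the original authors judged its signal statistically different from baseline and non-responsive (inactive) otherwise.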

[2] = biological target: T2, UniProt A2AVB0
T2 sequence (whole entry): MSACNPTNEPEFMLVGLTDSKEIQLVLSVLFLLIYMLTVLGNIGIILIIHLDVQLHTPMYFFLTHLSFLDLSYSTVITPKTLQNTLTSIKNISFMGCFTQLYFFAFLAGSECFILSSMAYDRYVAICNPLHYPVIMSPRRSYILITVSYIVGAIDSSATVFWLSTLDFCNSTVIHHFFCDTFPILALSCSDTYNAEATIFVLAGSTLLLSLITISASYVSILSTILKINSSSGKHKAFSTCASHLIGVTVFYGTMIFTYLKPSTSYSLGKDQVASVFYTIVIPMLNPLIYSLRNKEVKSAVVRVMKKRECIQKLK
Outline: as §1

[3] = biological target: T3, UniProt E9PVX1
T3 sequence (whole entry): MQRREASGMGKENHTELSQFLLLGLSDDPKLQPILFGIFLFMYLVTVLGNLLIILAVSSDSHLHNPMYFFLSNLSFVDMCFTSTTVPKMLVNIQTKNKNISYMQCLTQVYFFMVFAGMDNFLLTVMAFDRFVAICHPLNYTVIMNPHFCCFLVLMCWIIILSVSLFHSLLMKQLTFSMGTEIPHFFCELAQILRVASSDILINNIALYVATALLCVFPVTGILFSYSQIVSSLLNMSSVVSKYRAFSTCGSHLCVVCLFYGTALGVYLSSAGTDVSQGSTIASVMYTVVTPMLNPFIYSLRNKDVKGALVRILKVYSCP
Outline: as §1

[4] = biological target: T4, UniProt E9PZ66
T4 sequence (whole entry): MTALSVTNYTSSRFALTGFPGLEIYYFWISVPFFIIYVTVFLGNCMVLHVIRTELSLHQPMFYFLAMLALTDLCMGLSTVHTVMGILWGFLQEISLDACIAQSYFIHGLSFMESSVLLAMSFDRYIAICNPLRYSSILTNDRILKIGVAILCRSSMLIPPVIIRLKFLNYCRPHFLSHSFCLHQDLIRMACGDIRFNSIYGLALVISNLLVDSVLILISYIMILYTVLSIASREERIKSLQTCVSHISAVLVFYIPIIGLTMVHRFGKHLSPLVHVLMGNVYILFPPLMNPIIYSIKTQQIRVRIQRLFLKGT
Outline: as §1

[5] = biological target: T5, UniProt E9Q4X7
T5 sequence (whole entry): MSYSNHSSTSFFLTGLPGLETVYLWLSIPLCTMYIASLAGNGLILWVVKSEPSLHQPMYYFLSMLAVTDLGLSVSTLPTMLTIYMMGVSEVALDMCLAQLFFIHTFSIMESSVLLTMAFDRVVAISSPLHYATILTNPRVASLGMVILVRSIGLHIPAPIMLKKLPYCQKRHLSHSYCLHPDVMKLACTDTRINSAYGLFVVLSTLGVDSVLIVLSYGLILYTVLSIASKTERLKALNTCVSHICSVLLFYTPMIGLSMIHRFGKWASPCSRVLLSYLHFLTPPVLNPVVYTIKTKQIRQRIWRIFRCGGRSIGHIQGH
Outline: as §1

[6] = biological target: T6, UniProt E9Q546
T6 sequence (whole entry): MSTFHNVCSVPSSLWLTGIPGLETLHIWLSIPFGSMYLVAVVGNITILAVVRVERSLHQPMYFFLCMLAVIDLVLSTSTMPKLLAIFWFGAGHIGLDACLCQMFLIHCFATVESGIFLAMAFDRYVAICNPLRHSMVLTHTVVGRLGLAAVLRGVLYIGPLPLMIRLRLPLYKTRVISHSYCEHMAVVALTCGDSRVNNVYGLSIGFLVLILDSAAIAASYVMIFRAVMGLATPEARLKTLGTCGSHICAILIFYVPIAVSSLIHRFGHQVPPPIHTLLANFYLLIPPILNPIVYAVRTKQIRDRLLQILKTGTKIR
Outline: as §1

[7] = biological target: T7, UniProt E9Q6Z7
T7 sequence (whole entry): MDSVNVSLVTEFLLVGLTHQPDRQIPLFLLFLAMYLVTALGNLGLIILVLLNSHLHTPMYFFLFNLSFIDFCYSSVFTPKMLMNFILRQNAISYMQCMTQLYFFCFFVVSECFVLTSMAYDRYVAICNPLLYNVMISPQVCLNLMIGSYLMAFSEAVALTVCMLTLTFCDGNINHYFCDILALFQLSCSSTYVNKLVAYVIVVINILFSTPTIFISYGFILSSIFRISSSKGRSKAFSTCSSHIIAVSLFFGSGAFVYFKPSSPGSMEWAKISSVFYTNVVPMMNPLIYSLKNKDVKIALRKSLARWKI
Outline: as §1

Measured: odorant receptor agonist call

C=C(C)C1CCC2(C)OC2C1 (stereo not given)
inactive: all assays above

CCCCCC(C=O)=Cc1ccccc1
inactive: all assays above

COc1nccnc1C
inactive: all assays above

CC(=O)OCc1ccc2c(c1)OCO2
inactive: all assays above

Cc1occc1SSc1ccoc1C
inactive: all assays above

CCCC(C)C(=O)OCC (stereo not given)
inactive: all assays above

Cc1ccc2c(c1)OCC(=O)CO2
inactive: all assays above

CCSSCC
inactive: all assays above

COc1ccccc1
inactive: all assays above

C1CCOC1
inactive: all assays above

C=C(CC)CCCC(C)(C)O
inactive: all assays above

O=C([O-])CCCCCCC(=O)[O-].[H+].[H+]
inactive: all assays above

Cc1ccc(C(C)C)c(O)c1
inactive: all assays above

Cc1c(C)c(C)c(C=O)c(C)c1C
inactive: all assays above

CC(=O)OCCc1ccccc1
inactive: all assays above
